# KCNK3 block: human KCNK3 channel inhibition, primary screen; O14649; CHO-KCNK3 thallium flux, FluxOR fluorescence; hits give low values; B-score at 10 µM; 0.84% of 340,000 active;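 active = B-score under library mean minus 4 SD, starting fluorescence ratio at most library mean plus 5 SD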;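 note: more negative B-score means stronger inhibition of thallium flux through KCNK3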
# hERG protect: shields human hERG channel from block by proarrhythmic agents; Q12809; CHO-hERG, FluxOR thallium flux, dofetilide IC70 present; activation (rescue from dofetilide block), less the hit threshold, % at 10 µM; 0.51% of 310,000 active;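 active = activation above the mean of controls blocked by dofetilide plus 5 SD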;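 note: thallium influx through hERG after potassium depolarization seen as dye fluorescence rise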
# Target sequence (Q12809 whole entry, looked up): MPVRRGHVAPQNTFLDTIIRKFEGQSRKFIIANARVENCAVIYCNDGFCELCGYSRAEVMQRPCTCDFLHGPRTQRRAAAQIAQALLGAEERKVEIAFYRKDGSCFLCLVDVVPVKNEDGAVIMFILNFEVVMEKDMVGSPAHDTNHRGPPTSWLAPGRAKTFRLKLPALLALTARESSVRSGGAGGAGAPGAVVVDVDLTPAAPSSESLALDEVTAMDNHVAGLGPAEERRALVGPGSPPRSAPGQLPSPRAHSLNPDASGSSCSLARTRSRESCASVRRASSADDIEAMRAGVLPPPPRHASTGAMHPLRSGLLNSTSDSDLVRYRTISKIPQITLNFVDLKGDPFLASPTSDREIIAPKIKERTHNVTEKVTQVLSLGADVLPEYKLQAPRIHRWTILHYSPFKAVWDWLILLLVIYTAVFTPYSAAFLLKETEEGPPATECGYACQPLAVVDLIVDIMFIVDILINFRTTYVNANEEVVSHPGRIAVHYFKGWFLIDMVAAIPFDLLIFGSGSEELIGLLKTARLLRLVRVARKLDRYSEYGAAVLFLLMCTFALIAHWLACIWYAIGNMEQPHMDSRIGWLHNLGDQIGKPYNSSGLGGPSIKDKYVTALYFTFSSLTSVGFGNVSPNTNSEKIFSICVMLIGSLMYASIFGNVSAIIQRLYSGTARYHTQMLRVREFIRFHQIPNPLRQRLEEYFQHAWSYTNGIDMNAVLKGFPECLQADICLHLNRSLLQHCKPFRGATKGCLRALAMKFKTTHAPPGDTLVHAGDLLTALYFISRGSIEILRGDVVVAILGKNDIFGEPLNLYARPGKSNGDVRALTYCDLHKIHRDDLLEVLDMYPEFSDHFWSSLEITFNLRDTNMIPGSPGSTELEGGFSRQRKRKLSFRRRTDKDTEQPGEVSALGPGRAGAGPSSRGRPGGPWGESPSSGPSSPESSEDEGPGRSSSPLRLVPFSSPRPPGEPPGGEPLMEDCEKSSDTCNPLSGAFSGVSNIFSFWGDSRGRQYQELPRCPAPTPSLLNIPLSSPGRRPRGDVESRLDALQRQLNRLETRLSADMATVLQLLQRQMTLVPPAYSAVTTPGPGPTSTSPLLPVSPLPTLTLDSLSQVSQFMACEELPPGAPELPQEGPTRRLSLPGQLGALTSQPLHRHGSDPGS
# KCNQ1 act: potentiators or activators of human KCNQ1 potassium channel. AID 2648. CHO-K1 KCNQ1, thallium flux FluxOR fluorescence; hits give high values. B-score at 10 µM. 0.35% of 310,000 active;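 active = fluorescence ratio B-score, a plate-corrected score, at least three library SD, with initial intensity B-score within 5 SD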
#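 Assay system: CHO-K1 cells stably expressing KCNQ1. Medium: assay buffer for compound exposure, DMSO matched across wells. Timing: 37 °C overnight plating, 90-min dark dye load, 20-min compound pretreatment. Signal: kinetic FluxOR fluorescence, 10 s baseline plus 110 s post-stimulus.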
# Kir21 block: inhibitors of mouse Kir2.1 inward-rectifier potassium channel; P35561; HEK293-Kir2.1, FluxOR thallium flux fluorescence; hits give low values; B-score at 10 µM; 0.85% of 310,000 active; AID 1672;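 active = fluorescence ratio B-score at or below minus 3 SD of library scores, with starting-brightness B-score within 2 SD, cut at about -4.2 in these data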;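 note: channel flux triggered by added potassium and thallium sulfate stimulus; B-score of peak minus minimum fluorescence over baseline after thallium stimulus; more negative B-score means stronger Kir2.1 block with less thallium influx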
# KCNK9 block: blocks the human KCNK9 two-pore domain potassium channel | 1.2% of 310,000 active | B-score at 10 µM | HEK293 KCNK9, FluxOR thallium flux fluorescence; hits give low values | Q9NPC2;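 active = ratio B-score over 3 SD below the library mean, with starting fluorescence within 5 SD of its mean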;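 note: negative B-score means less thallium flux so channel inhibition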
# KCNQ1 inh: inhibitors of human KCNQ1 potassium channel; CHO-K1 KCNQ1, FluxOR thallium flux fluorescence; hits give high values; B-score at 10 µM; 1.3% of 310,000 active; P51787;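 active = compounds whose thallium flux B-score, printed positive for inhibition, exceeds three library SD while starting fluorescence stays within three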;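 note: channel opened by potassium depolarization with thallium stimulus after 20 min compound exposure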
# Hits are given with their value; . = inactive; / = no result shown. The list is not random: actives were taken first. Their share in the collection is about 3.7%.
SMILES,KCNK3 block,hERG protect,KCNQ1 act,Kir21 block,KCNK9 block,KCNQ1 inh
COc1ccccc1OCCCCN1CCN(c2ccccc2OC)CC1,.,.,.,.,.,.
O=C(Nc1ccc(C(F)(F)F)cc1)N1CCN(c2ccnc3cc(Cl)ccc23)CC1,.,.,.,.,.,6
COC(=O)c1cc(NC(=O)c2cc(-c3ccc(C(F)(F)F)cc3)oc2C(F)(F)F)ccc1N1CCOCC1,.,.,.,.,.,8
Cn1ccnc1Sc1cc(NCCCO)c([N+](=O)[O-])c2nonc12,.,.,.,.,.,6
O=C(c1ccccc1F)N1CCOCC1,.,.,.,.,.,.
O=C(Nc1nc(-c2cccnc2)cs1)c1ccccc1Cl,.,40.7,.,.,.,.
COc1nc(Nc2cccc([N+](=O)[O-])c2)nc(OC)n1,.,.,.,.,.,.
O=C(Nc1cc([N+](=O)[O-])ccc1O)c1cccc([N+](=O)[O-])c1,.,.,.,.,.,7
COC(=O)C1Cc2c([nH]c3ccccc23)C2(CCN(Cc3ccccc3)CC2)N1 (configuration not stated),.,.,.,-6.8,.,.
COCCNC(=S)Nc1ccc(Cl)c(Cl)c1,.,.,.,.,.,6
Cc1cc(-c2nn(-c3ccccc3F)cc2CNCCc2cnccn2)c(C)s1,.,.,.,.,.,.
CCCCNc1c(-c2cccc(-c3cc(C(C)=O)cs3)c2)nc2ccc(C)cn12,.,.,.,.,.,6
COC(=O)N/N=C(\C)c1ccc(-n2ccnc2)cc1,.,.,.,.,.,.
Cc1ccc(C2=NN(C(=O)c3ccco3)C(O)(C(F)(F)F)C2)cc1 (configuration not stated),.,.,.,-4.6,.,.
Cc1nc2cc3c(cc2c(C)c1C(=O)OC(C)C)OCO3,.,.,.,.,.,.
Cn1cc(CNCc2cn(C)nc2-c2ccc(C3CCCCC3)cc2)cn1,.,.,.,.,.,.
CC(C)C(NC(=O)CSCc1ccc([N+](=O)[O-])cc1)C(C)C,.,.,.,-4.5,.,.
O=C(Nc1ccccc1Oc1ccccc1)c1ccccc1F,.,.,.,.,.,.
COc1ccc(Cl)cc1NC(=O)COC(=O)CCc1cc(OC)c(OC)c(OC)c1,.,.,.,-4.9,.,.
Cc1ccccc1C(=O)Nc1nc(-c2cccnc2)cs1,.,.,.,.,.,.
Cc1ccccc1-n1c(C)cc(/C=N/NC(=O)c2ccncc2)c1C,.,.,11,.,.,.
CC1(NC(=O)c2cc(Cl)nc3ccccc23)CCS(=O)(=O)C1 (configuration not stated),.,/,/,/,/,/
CCOC(=O)c1oc2ccc(S(=O)(=O)n3nc(-c4ccc(OC)cc4)cc3N)cc2c1C,.,.,9,.,.,.
CC(=O)Nc1ccc(SCC(=O)Nc2ccccc2-c2ccccc2)cc1,.,.,.,-4.3,.,.
CCOC(=O)C1=C(C)N(c2ccccc2)C(=O)/C1=C\c1ccc(O)c(OC)c1,.,.,.,.,-6.8,.
SMILES,KCNK3 block,hERG protect,KCNQ1 act,Kir21 block,KCNK9 block,KCNQ1 inh
O=C(Nc1cccc(Cl)c1)Nc1cccc(C(=O)O)c1,.,.,.,.,.,.
Cc1ccc(N(CC(=O)N/N=C/c2cc(C)n(-c3ccccc3C)c2C)S(C)(=O)=O)cc1,.,.,.,.,.,.
CCN(CC(=O)Nc1c(F)cccc1F)C(=O)CCc1nc2cc(S(=O)(=O)N3CCOCC3)ccc2n1C,.,.,.,.,.,.
C#Cc1ccc(CN2CCCC(C(=O)Nc3ccccc3Oc3cccnc3)C2)cc1 (configuration not stated),.,.,.,-5.1,.,.
COc1ccc2oc(C(=O)NCC(c3ccco3)N(C)C)c(C)c2c1 (configuration not stated),.,.,.,.,.,.
O=C(c1ccc(Cl)c(S(=O)(=O)N2CCc3ccccc32)c1)N1CCN(c2ccccc2O)CC1,.,/,/,/,/,/
CSc1nc(-c2ccc(N(C)C)cc2)c(C#N)c(=O)n1C,.,.,.,.,.,.
C=CCOC(=O)C1=C[C@H](c2csc3ccccc23)C[C@H](OCc2ccc(CO)cc2)O1,.,.,.,.,.,6
O=C(CCCN1CCOCC1)c1ccc2c(c1)OCCO2,.,.,.,.,.,.
COc1ccc(-c2csc(NC(=O)Cc3ccccc3F)n2)c(OC)c1,.,.,.,.,-6.9,.
CCOc1ccc(NC(=O)c2ccc3c(c2)CCN3S(C)(=O)=O)cc1,.,11,.,.,.,.
COc1ccc(-c2sc(Nc3ccccc3)n[n+]2-c2ccc(F)cc2)c(OC)c1OC,.,.,.,.,.,7
O=c1oc2ccccc2c(Cl)c1CN1CCCCC1,.,.,15,.,.,.
CC(C)(C)c1ccccc1OCC(=O)Nc1ccccc1C(=O)NCc1cccnc1,.,.,.,-6,.,.
Cc1c(C(c2cccc(Br)c2)c2c(C)n(C)n(-c3ccccc3)c2=O)c(=O)n(-c2ccccc2)n1C,.,.,.,.,.,.
Cc1cc(S(=O)(=O)Nc2ccc3cn[nH]c3c2)c(C)cc1Cl,.,.,.,-5.2,.,.
CCN(CCN(C)C)C(=O)C1CCN(S(=O)(=O)c2c(C)noc2/C=C/c2ccccc2F)CC1,.,.,.,-5,.,.
Cc1ccc(S(=O)(=O)N(C)c2ccc(OCC(=O)NCC3(N(C)C)CCCCC3)cc2)cc1,.,.,.,.,.,.
CC(=O)c1ccc(N2C(=O)C3C(C2=O)C(C(=O)c2ccc(Cl)cc2)N2CCCC32)cc1 (configuration not stated),/,.,.,.,.,8
CCCCNC(=O)COn1nnc2ccc(S(=O)(=O)N3CCOCC3)cc21,.,.,.,.,.,.
COc1ccc2oc(C(=O)OCC(=O)N(CCC#N)c3ccccc3)c(C)c2c1,.,.,.,.,.,.
CN(C)c1ccc(/C=C2\CCC/C(=C\c3ccccc3)C2=O)cc1,.,.,.,.,.,.
COc1ccc(Br)cc1CNC(=O)C1CCN(S(=O)(=O)N2CCCCC2)CC1,.,.,.,.,.,.

# Compound activity deposited in PubChem BioAssay by Johns Hopkins Ion Channel Center.
